Consider one compound from ChEMBL document CHEMBL4024800, “α-Amino-β-carboxymuconate-ε-semialdehyde Decarboxylase (ACMSD) Inhibitors as Novel Modulators of De Novo Nicotinamide Adenine Dinucleotide (NAD+) Biosynthesis” (J Med Chem, 2018).

Activity calls are given as the source filed them. The calls are words filed in the database; no cut-off is given here.

For the experiment, the target named is T1, Vitamin D3 receptor (Homo sapiens) (UniProt P11473).
T1 sequence (whole entry): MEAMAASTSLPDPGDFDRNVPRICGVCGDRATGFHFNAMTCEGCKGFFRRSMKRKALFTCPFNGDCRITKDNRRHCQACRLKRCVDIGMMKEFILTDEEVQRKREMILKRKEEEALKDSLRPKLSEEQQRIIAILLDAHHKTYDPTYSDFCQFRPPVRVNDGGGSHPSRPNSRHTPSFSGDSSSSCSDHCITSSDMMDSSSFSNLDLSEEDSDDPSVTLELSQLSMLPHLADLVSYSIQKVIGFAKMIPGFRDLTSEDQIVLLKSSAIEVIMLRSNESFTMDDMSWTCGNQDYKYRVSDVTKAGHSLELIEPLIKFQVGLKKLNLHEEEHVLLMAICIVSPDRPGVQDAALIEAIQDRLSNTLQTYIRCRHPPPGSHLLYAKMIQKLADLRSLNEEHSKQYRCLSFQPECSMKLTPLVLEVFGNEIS
The experiment in a line: Activity at VDR (unknown origin). Summed up:
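Eight-point serial dilutions tested in an in-house AlphaScreen-based nuclear receptor panel; activity derived from nonlinear regression curves.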

As for `N#Cc1c(-c2cccs2)nc(SCc2cccc(CC(=O)O)c2)[nH]c1=O`, the result was inactive.
